Results taken from ChEMBL document CHEMBL4346684, “Synthesis and structure-bactericidal activity relationships of non-ketolides: 9-Oxime clarithromycin 11,12-cyclic carbonate featured with three-to eight-atom-length spacers at 3-OH” (Eur J Med Chem, 2019).
Converted amounts (≈) assume the structure as drawn.

Columns and labels:
Format in all cases: functional
[1] = system: Staphylococcus epidermidis; test: Antimicrobial activity against Staphylococcus epidermidis E1 incubated in CAMHB medium for 20 hrs by two-fold microbroth dilution method; conditions: E1, 20 h
Summary of the method: (§1)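 Clinical isolates and ATCC strains, purified by plate activation and used fresh; inoculum about 5×10^5 CFU/ml final. Grown in CAMHB at 35 °C for 20 h.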

Streptococcus pyogenes [2] = test: Antimicrobial activity against constitutively erythromycin resistant Streptococcus pyogenes A2 expressing c-erm incubated in CAMHB medium for 20 to 24 hrs by two-fold microbroth dilution method
Summary of the method: (§2)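 Purified fresh Streptococcus isolate at about 5×10^5 CFU/ml final in CAMHB with 5% horse serum, 35 °C for 20–24 h. […] Each run included ATCC strains and reference antibiotics as QC, plus an antibiotic-free growth control.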

Streptococcus pneumoniae [3] = test: Antimicrobial activity against erythromycin-susceptible Streptococcus pneumoniae ATCC 49619 incubated in CAMHB medium for 20 to 24 hrs by two-fold microbroth dilution method
Streptococcus pneumoniae [4] = test: Antimicrobial activity against mef-encoded erythromycin resistant Streptococcus pneumoniae PU09 incubated in CAMHB medium for 20 to 24 hrs by two-fold microbroth dilution method
Staphylococcus aureus [5] = test: Antimicrobial activity against inducibly erythromycin-resistant Staphylococcus aureus PU32 expressing i-ermA incubated in CAMHB medium for 20 hrs by two-fold microbroth dilution method; conditions: PU32, 20 h
Summary of the method: (§3)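 Purified fresh Staphylococcus isolate at about 5×10^5 CFU/ml final in CAMHB, 35 °C for 20 h. […] Each run included ATCC strains and reference antibiotics as QC, plus an antibiotic-free growth control.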

Staphylococcus aureus [6] = test: Antimicrobial activity against erythromycin-susceptible Staphylococcus aureus ATCC 29213 incubated in CAMHB medium for 20 hrs by two-fold microbroth dilution method; conditions: ATCC 29213, 20 h; summary of the method: as §1
Staphylococcus aureus [7] = test: Antimicrobial activity against constitutively erythromycin resistant Staphylococcus aureus PU20 expressing c-ermC incubated in CAMHB medium for 20 hrs by two-fold microbroth dilution method; conditions: PU20, 20 h; summary of the method: as §3
Streptococcus pneumoniae [8] = test: Antimicrobial activity against constitutively erythromycin resistant Streptococcus pneumoniae PU27 expressing c-erm incubated in CAMHB medium for 20 to 24 hrs by two-fold microbroth dilution method; summary of the method: as §2
Streptococcus pyogenes [9] = test: Antimicrobial activity against erythromycin-susceptible Streptococcus pyogenes A3 incubated in CAMHB medium for 20 to 24 hrs by two-fold microbroth dilution method
Staphylococcus aureus [10] = test: Antimicrobial activity against inducibly erythromycin resistant Staphylococcus aureus PU64 expressing i-ermA incubated in CAMHB medium for 20 hrs by two-fold microbroth dilution method; conditions: PU64, 20 h; summary of the method: as §3
Streptococcus pyogenes [11] = test: Bactericidal activity against inducibly erythromycin resistant Streptococcus pyogenes 01-968 expressing i-ermA assessed as reduction in colony formation incubated in CAMHB medium for 20 to 24 hrs followed by 24 hrs subculturing in the medium without test compound
Haemophilus influenzae [12] = test: Ratio of MBC to MIC for azithromycin-susceptible Haemophilus influenzae ATCC 49247
Haemophilus influenzae [13] = test: Bactericidal activity against azithromycin-susceptible Haemophilus influenzae ATCC 49247 assessed as reduction in colony formation incubated in HTM broth medium for 20 to 24 hrs followed by 24 hrs subculturing in the medium without test compound
Streptococcus pneumoniae [14] = test: Bactericidal activity against erythromycin-susceptible Streptococcus pneumoniae ATCC 49619 assessed as reduction in colony formation incubated in CAMHB medium for 20 to 24 hrs followed by 24 hrs subculturing in the medium without test compound
Streptococcus pneumoniae [15] = test: Ratio of MBC to MIC for mef-encoded erythromycin resistant Streptococcus pneumoniae PU09
Staphylococcus aureus [16] = test: Bactericidal activity against inducibly erythromycin-resistant and methicillin resistant Staphylococcus aureus PU32 expressing i-ermA assessed as reduction in colony formation incubated in CAMHB medium for 20 hrs followed by 24 hrs subculturing in the medium without test compound
Streptococcus pyogenes [17] = test: Ratio of MBC to MIC for inducibly erythromycin resistant Streptococcus pyogenes 01-968 expressing i-ermA
Staphylococcus aureus [18] = test: Antimicrobial activity against constitutively erythromycin resistant and methicillin resistant Staphylococcus aureus PU20 expressing c-ermC incubated in CAMHB medium for 20 hrs by two-fold microbroth dilution method; conditions: PU20, 20 h
Summary of the method: (§4)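 Purified fresh Staphylococcus isolate at about 5×10^5 CFU/ml final in CAMHB, 35 °C for 20 h. Each run included ATCC strains and reference antibiotics as QC, plus an antibiotic-free growth control.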

Streptococcus pyogenes [19] = test: Antimicrobial activity against inducibly erythromycin resistant Streptococcus pyogenes 01-968 expressing i-ermA incubated in CAMHB medium for 20 to 24 hrs by two-fold microbroth dilution method
Staphylococcus aureus [20] = test: Antimicrobial activity against inducibly erythromycin-resistant and methicillin resistant Staphylococcus aureus PU32 expressing i-ermA incubated in CAMHB medium for 20 hrs by two-fold microbroth dilution method; conditions: PU32, 20 h; summary of the method: as §4
Streptococcus pneumoniae [21] = test: Ratio of MBC to MIC for erythromycin-susceptible Streptococcus pneumoniae ATCC 49619
Streptococcus pneumoniae [22] = test: Bactericidal activity against mef-encoded erythromycin resistant Streptococcus pneumoniae PU09 assessed as reduction in colony formation incubated in CAMHB medium for 20 to 24 hrs followed by 24 hrs subculturing in the medium without test compound
Haemophilus influenzae [23] = test: Antimicrobial activity against azithromycin-susceptible Haemophilus influenzae ATCC 49247 incubated in HTM broth medium for 20 to 24 hrs by two-fold microbroth dilution method
Staphylococcus aureus [24] = test: Bactericidal activity against constitutively erythromycin resistant and methicillin-resistant Staphylococcus aureus PU20 expressing c-ermC assessed as reduction in colony formation incubated in CAMHB medium for 20 hrs followed by 24 hrs subculturing in the medium without test compound

Row | Structure (SMILES) | MIC [1] [µg/mL] | MIC (Streptococcus pyogenes [2]) [µg/mL] | MIC (Streptococcus pneumoniae [3]) [µg/mL] | MIC (Streptococcus pneumoniae [4]) [µg/mL] | MIC (Staphylococcus aureus [5]) [µg/mL] | MIC (Staphylococcus aureus [6]) [µg/mL] | MIC (Staphylococcus aureus [7]) [µg/mL] | MIC (Streptococcus pneumoniae [8]) [µg/mL] | MIC (Streptococcus pyogenes [9]) [µg/mL] | MIC (Staphylococcus aureus [10]) [µg/mL] | also measured
1 | C=CCO/N=C1\[C@H](C)C[C@@](C)(OC)[C@H](O[C@@H]2O[C@H](C)C[C@H](N(C)C)[C@H]2O)[C@@H](C)[C@H](OCC#Cc2cncc(C#N)c2)[C@@H](C)C(=O)O[C@H](CC)[C@@]2(C)OC(=O)O[C@@H]2[C@H]1C | 256 (≈ 316 µM) | 128 (≈ 158 µM) | 4 (≈ 4.93 µM) | 8 (≈ 9.86 µM) | 128 (≈ 158 µM) | 64 (≈ 78.9 µM) | 128 (≈ 158 µM) | 64 (≈ 78.9 µM) | 4 (≈ 4.93 µM) | 128 (≈ 158 µM) | 
2 | C=CCO/N=C1\[C@H](C)C[C@@](C)(OC)[C@H](O[C@@H]2O[C@H](C)C[C@H](N(C)C)[C@H]2O)[C@@H](C)[C@H](OCC#Cc2ccc(N)nc2)[C@@H](C)C(=O)O[C@H](CC)[C@@]2(C)OC(=O)O[C@@H]2[C@H]1C | 256 (≈ 320 µM) | 64 (≈ 79.9 µM) | 2 (≈ 2.5 µM) | 4 (≈ 4.99 µM) | 256 (≈ 320 µM) | 32 (≈ 40 µM) | 256 (≈ 320 µM) | 64 (≈ 79.9 µM) | 4 (≈ 4.99 µM) | 256 (≈ 320 µM) | 
3 | C=CCO/N=C1\[C@H](C)C[C@@](C)(OC)[C@H](O[C@@H]2O[C@H](C)C[C@H](N(C)C)[C@H]2O)[C@@H](C)[C@H](OCC#Cc2ccc(N)cn2)[C@@H](C)C(=O)O[C@H](CC)[C@@]2(C)OC(=O)O[C@@H]2[C@H]1C | > 256 | 128 (≈ 160 µM) | 4 (≈ 4.99 µM) | 8 (≈ 9.99 µM) | 128 (≈ 160 µM) | 64 (≈ 79.9 µM) | > 256 | 64 (≈ 79.9 µM) | 4 (≈ 4.99 µM) | > 256 | 
4 | CC[C@H]1OC(=O)[C@H](C)[C@@H](OC(=O)CCNCCCc2ccc3c(c2)c(=O)c(C(=O)O)cn3C2CC2)[C@H](C)[C@@H](O[C@@H]2O[C@H](C)C[C@H](N(C)C)[C@H]2O)[C@](C)(OC)C[C@@H](C)/C(=N\OC)[C@H](C)[C@H]2OC(=O)O[C@@]21C |  |  | 0.5 (≈ 0.508 µM) | 4 (≈ 4.06 µM) |  |  |  |  |  |  | MBC (Streptococcus pyogenes [11]): 32 µg/mL (≈ 32.5 µM); Ratio (Haemophilus influenzae [12]): 2; MBC (Haemophilus influenzae [13]): 256 µg/mL (≈ 260 µM); MBC (Streptococcus pneumoniae [14]): 1 µg/mL (≈ 1.02 µM); Ratio (Streptococcus pneumoniae [15]): 1; MBC (Staphylococcus aureus [16]): > 256 µg/mL; Ratio (Streptococcus pyogenes [17]): 1; MIC (Staphylococcus aureus [18]): 128 µg/mL (≈ 130 µM); MIC (Streptococcus pyogenes [19]): 32 µg/mL (≈ 32.5 µM); MIC (Staphylococcus aureus [20]): 128 µg/mL (≈ 130 µM); Ratio (Streptococcus pneumoniae [21]): 2; MBC (Streptococcus pneumoniae [22]): 4 µg/mL (≈ 4.06 µM); MIC (Haemophilus influenzae [23]): 128 µg/mL (≈ 130 µM); MBC (Staphylococcus aureus [24]): > 256 µg/mL
5 | CC[C@H]1OC(=O)[C@H](C)[C@@H](O[C@H]2C[C@@](C)(OC)[C@@H](O)[C@H](C)O2)[C@H](C)[C@@H](O[C@@H]2O[C@H](C)C[C@H](N(C)C)[C@H]2O)[C@](C)(O)C[C@@H](C)CN(C)[C@H](C)[C@@H](O)[C@]1(C)O [AZITHROMYCIN] | > 256 | 128 (≈ 171 µM) | 0.25 (≈ 0.334 µM) | 16 (≈ 21.4 µM) | > 256 | 2 (≈ 2.67 µM) | > 256 | 64 (≈ 85.4 µM) | 0.25 (≈ 0.334 µM) | > 256 | 
6 | C=CCO/N=C1\[C@H](C)C[C@@](C)(OC)[C@H](O[C@@H]2O[C@H](C)C[C@H](N(C)C)[C@H]2O)[C@@H](C)[C@H](OCC#Cc2cccnc2N)[C@@H](C)C(=O)O[C@H](CC)[C@@]2(C)OC(=O)O[C@@H]2[C@H]1C | 256 (≈ 320 µM) | 64 (≈ 79.9 µM) | 4 (≈ 4.99 µM) | 8 (≈ 9.99 µM) | 256 (≈ 320 µM) | 64 (≈ 79.9 µM) | 256 (≈ 320 µM) | 32 (≈ 40 µM) | 4 (≈ 4.99 µM) | 64 (≈ 79.9 µM) | 
7 | CC[C@H]1OC(=O)[C@H](C)[C@@H](OC(=O)NCCCc2cncc(N)c2)[C@H](C)[C@@H](O[C@@H]2O[C@H](C)C[C@H](N(C)C)[C@H]2O)[C@](C)(OC)C[C@@H](C)/C(=N\OC)[C@H](C)[C@H]2OC(=O)O[C@@]21C |  |  | 0.25 (≈ 0.304 µM) | 4 (≈ 4.87 µM) |  |  |  |  |  |  | Ratio (Haemophilus influenzae [12]): 1; MBC (Haemophilus influenzae [13]): 256 µg/mL (≈ 311 µM); MBC (Streptococcus pneumoniae [14]): 0.5 µg/mL (≈ 0.608 µM); Ratio (Streptococcus pneumoniae [21]): 2; MBC (Streptococcus pneumoniae [22]): 8 µg/mL (≈ 9.73 µM); MIC (Haemophilus influenzae [23]): 256 µg/mL (≈ 311 µM)
